Test results taken from ChEMBL document CHEMBL4680084, “New β-Lactam Derivatives Modulate Cell Adhesion and Signaling Mediated by RGD-Binding and Leukocyte Integrins” (J Med Chem, 2016).
The source made the active and inactive calls. The calls are words filed in the database; no cut-off is given here.

Legend:
[1] = target: T1, Integrin alpha-IIb/beta-3 (Homo sapiens, UniProt P05106+P08514); experiment: Inhibition of fibrinogen binding to alpha2bbeta3 isolated from human HEL cells incubated for 1 hr by […] competitive solid-phase binding assay
Integrin alpha-5/beta-1 [2] = target: T2, Integrin alpha-5/beta-1 (Homo sapiens, UniProt P05556+P08648); experiment: Inhibition of fibronectin binding to alpha5beta1 isolated from human K562 cells incubated for 1 hr by […] competitive solid-phase binding assay; assay type: tissue-based
In short: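 Plates coated overnight at 4 °C in carbonate buffer pH 9.6 with fibronectin 0.5 µg/mL (αvβ3, αvβ6, α5β1), fibrinogen 10 µg/mL (αIIbβ3, αvβ5) or ICAM-1 (αLβ2). Blocked 1 h in buffer containing Ca/Mg/Mn 1 mM each and 1% BSA. Purified integrin (3–10 µg/mL) incubated with compound (10⁻⁴–10⁻¹⁰ M) 1 h at room temperature. Bound integrin detected with primary antibody then AlexaFluor488 secondary, Ex485/Em535. Duplicate, at least three repeats.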

SK-MEL-24 = experiment: Toxicity in human SK-MEL-24 cells assessed as induction of cell necrosis and/or apoptosis incubated for 3 hrs by annexin V-PE and 7-AAD staining based by flow cytometry; settings: sk-mel-24, 3 h
In short: (§1)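 After 3 h incubation, cells resuspended in complete medium and stained with annexin V-PE/7-AAD reagent for 20 min at room temperature in the dark. Flow cytometry sorted cells into viable, early apoptotic and late apoptotic/necrotic populations.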

MCF7 = experiment: Toxicity in human MCF7 cells assessed as induction of cell necrosis and/or apoptosis incubated for 3 hrs by annexin V-PE and 7-AAD staining based by flow cytometry; settings: mcf7, 3 h; in short: as §1
HT-29 = experiment: Toxicity in human HT-29 cells assessed as induction of cell necrosis and/or apoptosis incubated for 3 hrs by annexin V-PE and 7-AAD staining based by flow cytometry; settings: ht-29, 3 h; in short: as §1
K562 = experiment: Toxicity in human K562 cells assessed as induction of cell necrosis and/or apoptosis incubated for 3 hrs by annexin V-PE and 7-AAD staining based by flow cytometry; settings: k562, 3 h; in short: as §1
HEL = experiment: Toxicity in human HEL cells assessed as induction of cell necrosis and/or apoptosis incubated for 3 hrs by annexin V-PE and 7-AAD staining based by flow cytometry; in short: as §1
Integrin alpha-V/beta-3 [3] = target: T3, Integrin alpha-V/beta-3 (Homo sapiens, UniProt P05106+P06756); experiment: Agonist activity at alphaVbeta3 in human SK-MEL-24 cells assessed as increase in cell adhesion to fibronectin pre-incubated for 30 mins before fibronectin and further incubated for 1 hr by nitrophenyl-N-acetyl-beta-D-glucosaminide substrate based chromogenic assay
In short: (§2)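 Compound or methanol vehicle pre-incubated with cells for 30 min at room temperature. Cells then plated on wells coated overnight at 4 °C with fibronectin 10 µg/mL (SK-MEL-24, K562, HT-29) or fibrinogen 10 µg/mL (MCF7, HEL). Seeding was 50,000 cells/well, or 100000 for HEL. Adhesion ran 1 h at room temperature. Wells washed with 1% BSA/PBS. Adherent cells read by hexosaminidase substrate, absorbance 405 nm. Quadruplicate, at least three repeats.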

Integrin alpha-V/beta-3 [4] = target: T3, Integrin alpha-V/beta-3; experiment: Antagonist activity at alphaVbeta3 in human SK-MEL-24 cells assessed as reduction in cell adhesion to fibronectin pre-incubated for 30 mins before fibronectin and further incubated for 1 hr by nitrophenyl-N-acetyl-beta-D-glucosaminide substrate based chromogenic assay
In short: as §2, with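 “BSA/PBS.” for “BSA/PBS. Adherent cells read by hexosaminidase substrate, absorbance 405 nm.”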

Integrin alpha-V/beta-5 [5] = target: T4, Integrin alpha-V/beta-5 (Homo sapiens, UniProt P06756+P18084); experiment: Agonist activity at alphaVbeta5 in human MCF7 cells assessed as increase in cell adhesion to fibrinogen pre-incubated for 30 mins before fibrinogen and further incubated for 1 hr by nitrophenyl-N-acetyl-beta-D-glucosaminide substrate based chromogenic assay; in short: as §2
Integrin alpha-V/beta-5 [6] = target: T4, Integrin alpha-V/beta-5; experiment: Antagonist activity at alphaVbeta5 in human MCF7 cells assessed as reduction in cell adhesion to fibrinogen pre-incubated for 30 mins before fibrinogen and further incubated for 1 hr by nitrophenyl-N-acetyl-beta-D-glucosaminide substrate based chromogenic assay
In short: as §2, with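 “BSA/PBS.” for “BSA/PBS. Adherent cells read by hexosaminidase substrate, absorbance 405 nm.”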

Integrin alpha-V/beta-6 [7] = target: T5, Integrin alpha-V/beta-6 (Homo sapiens, UniProt P06756+P18564); experiment: Agonist activity at alphaVbeta6 in human HT-29 cells assessed as increase in cell adhesion to fibronectin pre-incubated for 30 mins before fibronectin and further incubated for 1 hr by nitrophenyl-N-acetyl-beta-D-glucosaminide substrate based chromogenic assay; in short: as §2
Integrin alpha-V/beta-6 [8] = target: T5, Integrin alpha-V/beta-6; experiment: Antagonist activity at alphaVbeta6 in human HT-29 cells assessed as reduction in cell adhesion to fibronectin pre-incubated for 30 mins before fibronectin and further incubated for 1 hr by nitrophenyl-N-acetyl-beta-D-glucosaminide substrate based chromogenic assay
In short: as §2, with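 “BSA/PBS.” for “BSA/PBS. Adherent cells read by hexosaminidase substrate, absorbance 405 nm.”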

Integrin alpha-5/beta-1 [9] = target: T2, Integrin alpha-5/beta-1; experiment: Antagonist activity at alpha5beta1 in human K562 cells assessed as reduction in cell adhesion to fibronectin pre-incubated for 30 mins before fibronectin and further incubated for 1 hr by nitrophenyl-N-acetyl-beta-D-glucosaminide substrate based chromogenic assay; in short: as §2
[10] = target: T1, Integrin alpha-IIb/beta-3; experiment: Agonist activity at alpha2bbeta3 in human HEL cells assessed as increase in cell adhesion to fibrinogen pre-incubated for 30 mins before fibrinogen and further incubated for 1 hr by nitrophenyl-N-acetyl-beta-D-glucosaminide substrate based chromogenic assay
In short: as §2, with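 “BSA/PBS.” for “BSA/PBS. Adherent cells read by hexosaminidase substrate, absorbance 405 nm.”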

[11] = target: T1, Integrin alpha-IIb/beta-3; experiment: Antagonist activity at alpha2bbeta3 in human HEL cells assessed as reduction in cell adhesion to fibrinogen pre-incubated for 30 mins before fibrinogen and further incubated for 1 hr by nitrophenyl-N-acetyl-beta-D-glucosaminide substrate based chromogenic assay
In short: as §2, with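 “BSA/PBS.” for “BSA/PBS. Adherent cells read by hexosaminidase substrate, absorbance 405 nm.”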

Integrin alpha-4/beta-1 [12] = target: T6, Integrin alpha-4/beta-1 (Homo sapiens, UniProt P05556+P13612); experiment: Antagonist activity at alpha4beta1 in human Jurkat E6.1 cells assessed as reduction in cell adhesion to VCAM1 pre-incubated for 30 mins before VCAM1 and further incubated for 30 mins by […]; assay type: cell-based
[13] = target: T7, Integrin alpha-L/beta-2 (LFA-1) (Homo sapiens, UniProt P05107+P20701); experiment: Agonist activity at alphaLbeta2 in human Jurkat E6.1 cells assessed as increase in cell adhesion to ICAM1 pre-incubated for 30 mins before ICAM1 and further incubated for 30 mins by […]; assay type: cell-based
In short: (§3)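 Jurkat E6.1 cells labelled with CellTracker green CMFDA (12.5 µM, 30 min, 37 °C), washed, then pre-incubated 30 min at 37 °C with compound or methanol. Plated at 500,000/well on VCAM-1 (α4β1) or ICAM-1 (αLβ2) coated wells (5 µg/mL) for 30 min at 37 °C. Cells lysed in 0.5% Triton X-100; fluorescence read Ex485/Em535. Quadruplicate, at least three repeats.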

[14] = target: T7, Integrin alpha-L/beta-2 (LFA-1); experiment: Antagonist activity at alphaLbeta2 in human Jurkat E6.1 cells assessed as reduction in cell adhesion to ICAM1 pre-incubated for 30 mins before ICAM1 and further incubated for 30 mins by […]; assay type: cell-based; in short: as §3
Integrin alpha-V/beta-3 [15] = target: T3, Integrin alpha-V/beta-3; experiment: Inhibition of fibronectin binding to human recombinant alphaVbeta3 expressed in HEK293 cells incubated for 1 hr by […] competitive solid-phase binding assay; assay type: cell-based
Integrin alpha-V/beta-5 [16] = target: T4, Integrin alpha-V/beta-5; experiment: Inhibition of fibrinogen binding to alphaVbeta5 isolated form human mCf7 cells incubated for 1 hr by […] competitive solid-phase binding assay
Integrin alpha-V/beta-6 [17] = target: T5, Integrin alpha-V/beta-6; experiment: Inhibition of fibronectin binding to alphaVbeta6 isolated form human HT-29 cells incubated for 1 hr by […] competitive solid-phase binding assay; assay type: tissue-based
Integrin alpha-4/beta-1 [18] = target: T6, Integrin alpha-4/beta-1; experiment: Inhibition of fibronectin binding to […] isolated from human Jurkat E6.1 cells incubated for 1 hr by scintillation-proximity assay based competitive solid-phase binding assay; assay type: tissue-based
Integrin alpha-4/beta-1 [19] = target: T6, Integrin alpha-4/beta-1; experiment: Antagonist activity at alpha4beta1 in human Jurkat E6.1 cells assessed as reduction in VCAM-1 induced ERK1/2 phosphorylation at 1 to 100 nM by Western blot analysis; assay type: cell-based; settings: filed as antagonist, dose 1-100 nM
Integrin alpha-4/beta-1 [20] = target: T6, Integrin alpha-4/beta-1; experiment: Antagonist activity at alpha4beta1 in human Jurkat E6.1 cells assessed as reduction in exposure of HUTS-21 epitope measured by mAb binding; assay type: cell-based; settings: filed as antagonist
In short: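 Jurkat E6.1 cells at 10⁶/mL in 1% BSA/HBSS incubated 30 min at 37 °C with compound. PE-labelled HUTS-21 mAb then added for 45 min at room temperature. Cells washed, 10,000 analysed by flow cytometry. MFI corrected to isotype control set to 0. Four independent experiments in duplicate.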

Integrin alpha-4/beta-1 [21] = target: T6, Integrin alpha-4/beta-1; experiment: Agonist activity at alpha4beta1 in human Jurkat E6.1 cells assessed as increase in cell adhesion to VCAM1 pre-incubated for 30 mins before VCAM1 and further incubated for 30 mins by […]; assay type: cell-based; in short: as §3
Integrin alpha-V/beta-3 [22] = target: T3, Integrin alpha-V/beta-3; experiment: Agonist activity at alphaVbeta3 in human SK-MEL-24 cells assessed as increase in cell adhesion to fibronectin at 2 to 10 ug/ml pre-incubated for 30 mins and further incubated for 1 hr by nitrophenyl-N-acetyl-beta-D-glucosaminide substrate based chromogenic assay; settings: filed as agonist, dose 2-10 µg/ml, time 90.0 min
Integrin alpha-V/beta-3 [23] = target: T3, Integrin alpha-V/beta-3; experiment: (§4) Agonist activity at alphaVbeta3 in human SK-MEL-24 cells assessed as increase in cell adhesion to fibronectin at 10 ug/ml pre-incubated for 30 mins and further incubated for 1 hr in presence of in presence of integrin antagonist c(-RGDfV) by nitrophenyl-N-acetyl-beta-D-glucosaminide substrate based chromogenic assay; settings: dose 10.0 µg/ml, time 90.0 min
Integrin alpha-V/beta-3 [24] = target: T3, Integrin alpha-V/beta-3; experiment: as §4, with “of neutralizing antibody against the alphaV” for “of in presence of”, “integrin subunit” for “integrin antagonist c(-RGDfV)”; settings: dose 10.0 µg/ml, time 90.0 min

SMILES	IC50 [1] [nM]	IC50 (Integrin alpha-5/beta-1 [2]) [nM]	Activity (SK-MEL-24)	Activity (MCF7)	Activity (HT-29)	Activity (K562)	Activity (HEL)	EC50 (Integrin alpha-V/beta-5 [5]) [nM]	EC50 (Integrin alpha-V/beta-6 [7]) [nM]	EC50 [10] [nM]	IC50 [11] [nM]	IC50 (Integrin alpha-4/beta-1 [12]) [nM]	IC50 [14] [nM]	IC50 (Integrin alpha-V/beta-3 [15]) [nM]	IC50 (Integrin alpha-V/beta-5 [16]) [nM]	IC50 (Integrin alpha-V/beta-6 [17]) [nM]	IC50 (Integrin alpha-4/beta-1 [18]) [nM]	further results
Nc1ccc(CNC(=O)N2C(=O)C[C@H]2C(=O)O)cc1.O=C(O)C(F)(F)F	> 1000	331	Non-Toxic	Non-Toxic	Non-Toxic	Non-Toxic	Non-Toxic	> 5000	> 5000	> 5000	> 5000	8.8	> 5000	> 1000	> 1000	> 1000	7.6	EC50 (Integrin alpha-V/beta-3 [3]): > 5000 nM; IC50 (Integrin alpha-V/beta-3 [4]): > 5000 nM; IC50 (Integrin alpha-V/beta-5 [6]): > 5000 nM; IC50 (Integrin alpha-V/beta-6 [8]): > 5000 nM; IC50 (Integrin alpha-5/beta-1 [9]): 525 nM; EC50 [13]: > 5000 nM; Activity (Integrin alpha-4/beta-1 [19]): Dose-dependent effect; Activity (Integrin alpha-4/beta-1 [20]): Dose-dependent effect
NCc1ccc(NC(=O)N2C(=O)CC2CC(=O)O)cc1.O=C(O)C(F)(F)F (stereo unspecified)	> 1000	5.5	Non-Toxic	Non-Toxic	Non-Toxic	Non-Toxic	Non-Toxic	5.09	167	> 5000	> 5000	> 5000	2410	5.6	3.8	80.5	> 1000	EC50 (Integrin alpha-4/beta-1 [21]): > 5000 nM; Activity (Integrin alpha-V/beta-3 [22]): Dose-dependent effect; Activity (Integrin alpha-V/beta-3 [23]): inactive; Activity (Integrin alpha-V/beta-3 [24]): inactive
